Screening data (PubChem BioAssay)
A selection: hits, their analogues and other compounds. The true share with any hit is near 3.4%.
M1 ag: activates human CHRM1 receptor; CHO-K1 hM1, Fluo-8 calcium fluorescence, agonist mode; 0% DMSO, 100% acetylcholine EC100; activation, % at 3 µM; AID 588814; 360,000 compounds, 0.33% hits; P11229;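 active = activation above the run's mean compound activation plus 3 SD, cut at about 16% in these data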;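 also: peak over basal fluorescence ratio within a 140 s kinetic read after compound addition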
CHRM1 antagonist: human CHRM1 antagonism. P11229. CHO-K1 hM1, Fluo-8 calcium fluorescence, ACh EC80 antagonist. inhibition, % at 3 µM. 360,000 compounds, 1.3% hits. AID 588852;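 active = percent inhibition above its own plate's cutoff, namely the mean of that plate's compound wells plus 3 SD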;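 also: peak over basal fluorescence ratio during 140 s after agonist addition; 0% = ACh EC80 plus DMSO and 100% = DMSO alone without agonist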
TAAR1 antag: antagonists of human TAAR1; Q96RJ0; CHO RD-HGA16 TAAR1, Fluo-8 calcium fluorescence, antagonist; inhibition, % at 3 µM; 360,000 compounds, 1.5% hits;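 active = inhibition above a per-plate cutoff, the mean inhibition of test compounds on that plate plus 3 SD, cut at about 49% in these data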;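 also: 0% = DMSO plus EC80 beta-PEA response and 100% = DMSO alone without agonist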
Target sequence (Q96RJ0 whole entry, looked up): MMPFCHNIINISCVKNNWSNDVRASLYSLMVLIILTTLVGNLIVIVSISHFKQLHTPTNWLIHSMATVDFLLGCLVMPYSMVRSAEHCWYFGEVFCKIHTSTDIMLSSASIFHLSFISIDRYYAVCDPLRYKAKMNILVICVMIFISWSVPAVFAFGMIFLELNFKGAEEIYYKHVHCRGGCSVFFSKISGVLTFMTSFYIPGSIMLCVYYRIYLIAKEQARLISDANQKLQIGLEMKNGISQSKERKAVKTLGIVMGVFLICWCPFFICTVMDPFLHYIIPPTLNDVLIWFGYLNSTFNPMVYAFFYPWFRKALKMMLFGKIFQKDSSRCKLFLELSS
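System: CHO RD-HGA16 cells bearing hTAAR1. Reagent: EC80 β-phenethylamine stimulus. Schedule: seeding 17-24 h prior, 75-min 37 °C, 30-min RT dye loading. Signal: Fluo-8 intracellular calcium dye fluorescence, real-time kinetic reads. Read-out: % inhibition from peak post-agonist over basal fluorescence ratio. Benchmarks: vehicle wells and EC80 agonist wells. Replicates: n of 1.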
M1 PAM: potentiates human M1 receptor response to acetylcholine. P11229. activation, % at 3 µM. 360,000 compounds, 0.088% hits. CHO-K1 hM1, Fluo-8 calcium fluorescence, ACh EC20; 0% = ACh EC20, 100% = maximal ACh; in the data active = activation above about 19%, passing the limit was not always enough
TAAR1 agonist: human TAAR1 agonism; Q96RJ0; activation, % at 3 µM; 360,000 compounds, 0.99% hits; CHO RD-HGA16 TAAR1, Fluo-8 calcium fluorescence; vehicle wells 0%, saturating PEA agonist 100%; AID 624467;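 active = activation above the mean activation of all test compounds in the run plus 3 SD, cut at about 38% in these data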
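System: CHO-derived RD-HGA16 cells with stable Gα16 and human TAAR1 / Times: 17-24 h plating, Fluo-8 75 min 37 °C, 30 min RT / Technique: calcium-sensitive Fluo-8 signal, excitation 470-495, emission 515-575 nm / Measure: % activation relative to PEA EC100 response / Benchmarks: DMSO and PEA EC100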
* = called active by the depositor; / = no result given.

SMILES	M1 ag	CHRM1 antagonist	TAAR1 antag	M1 PAM	TAAR1 agonist
COc1ccc(CCNC(=O)COc2cc(O)c3c(c2)OC(C)(C)CC3=O)cc1OC	-1.8	-6.5	3.3	0.1	4.7
CC1(C(=O)Nc2cccc(C#N)c2)CCN1C(=O)Cc1ccc(-c2ccccc2)cc1 (stereo unspecified)	2.8	42.3*	31.9	-14.5	5.9
O=C(CCn1ccc2cc(S(=O)(=O)N3CCCC3)ccc21)NCCc1ccccc1	-3.6	2.8	-6.1	17.4	6.7
CCCOc1cc(N(CC)CC)ccc1/C=C(/C#N)c1nc2ccc(C)cc2[nH]1	10.6	39.1*	76.8*	-12.0	41.2*
COCC(C)NC(=O)CSc1nc2ccccc2c(=O)n1CCc1ccc(S(N)(=O)=O)cc1 (stereo unspecified)	-1.3	29.7*	54.3*	-11.5	12.6
Cc1cccc(C(=O)OCc2cc3ccccc3[nH]c2=O)c1	-4.0	5.3	27.1	-9.8	10.2
CCN(CC)CCOC(=O)C(Cc1ccco1)Cc1cccc2ccccc12 (stereo unspecified)	-5.4	59.3*	0.7	-25.4	11.1
CCOC(=O)c1ccccc1NC(=O)COC(=O)C1CCN(S(=O)(=O)c2ccccc2C(=O)OC)CC1	-2.4	7.2	48.9*	-4.4	10.9
CN(C)c1cccc2c(S(=O)(=O)NC(=O)[C@H]3O[C@@H](n4ccc(=O)[nH]c4=O)[C@H](O)[C@@H]3O)cccc12	/	/	-22.3	/	4.3
CCOc1ccc(/C=N/OCC(=O)NC(c2ccccc2)c2ccccc2)cc1	2.3	3.5	53.4*	-0.6	28.5
Cc1ccc(NC(=O)C(C)N2CCc3ccccc3C2)cc1 (stereo unspecified)	-8.9	6.4	-3.5	-3.6	-0.7
Cc1cc2nc(C)n(CCCNC(=O)Nc3ccc(C#N)cc3)c2cc1C	-5.7	57.2*	18.0	-22.1	7.7
NC(=O)c1ncn2c(=O)n(CCCl)nnc12	/	/	-10.2	/	6.2
O=C1CCC/C(=N/NC(=O)c2ccc(CN3c4cccc5cccc(c45)S3(=O)=O)cc2)C1	18.8*	-7.2	11.2	5.0	11.7
Clc1ccc(-c2cnc3n2CCCCC3)cc1	-6.5	41.5*	24.9	-21.9	2.5
COC(=O)c1nc(-c2ccc(C)cc2)[nH]c1C(C)(C)C	-2.5	-25.9	-25.7	7.5	-1.8
Cc1ccccc1-c1ccc2c(c1)[C@@H]1C[C@H](N(C)C(=O)Nc3ccccc3)[C@H]([C@H](C)O)CN1CC2	/	/	-18.8	/	0.0
O=C(Nc1ccc(-c2noc(-c3cccs3)n2)cc1)c1cccnc1	5.2	13.8	55.9*	-2.8	17.2
O=C1[C@H]2CCC=C[C@H]2[C@H](c2ccccc2Br)N1Cc1ccccc1	-8.5	-3.2	8.1	-3.8	-1.9
CCc1nc2ccc(C(=O)NCc3ccccc3OC)cn2c1N(CCC(C)C)CCN(C)C	42.4*	39.1*	-10.2	-21.4	3.6
Cc1nc(C)c(-c2ccc(SCC(=O)Nc3cccc(Cl)c3)nn2)s1	1.0	7.5	51.9*	-7.3	7.7
CCCN(CCC)CCCNC(=O)C1CCC(CNS(=O)(=O)c2cccc3nsnc23)CC1 (stereo unspecified)	-5.6	51.2*	/	-19.2	/
Cc1cccc(-c2cc(C(=O)Nc3ccc4c(c3)OCCO4)c3ccccc3n2)c1	-4.1	1.6	44.9	-7.1	8.1
CCN(CC)CCCNC(=O)CC1Oc2ccc(C)cc2NC1=O (stereo unspecified)	-13.9	8.0	-3.5	-14.4	2.1
Cc1cc2c3c([nH]c2cc1S(=O)(=O)NCc1ccc(CN2CCCCCC2)o1)CC(C)(C)CC3=O	-13.7	52.3*	-7.2	-36.4	1.8
SMILES	M1 ag	CHRM1 antagonist	TAAR1 antag	M1 PAM	TAAR1 agonist
COc1ccc(-c2nnn3c2C2c4cc(-c5cccc(F)c5)ccc4CCN2C(=O)C3)cc1 (stereo unspecified)	/	/	-26.7	/	8.7
CCC(C(=O)NCc1ccccc1)n1c(-c2cccs2)nc2ccccc21 (stereo unspecified)	/	/	0.4	/	0.8
O=C(Nc1ccncc1)c1cc(-c2cccc(Br)c2)nc2ccccc12	0.4	-8.8	37.8	7.9	-1.4
NN=C(c1ccccc1)c1ccccc1	-3.6	-7.7	-52.1	11.5	3.1
O=C(NCCc1ccc(Cl)cc1)C(=O)c1c[nH]c2ccccc12	-3.5	11.9	47.3	-4.8	12.0
COc1cccc(Sc2ccccc2/C=N/NC(N)=O)c1	-10.5	1.2	-5.6	-1.9	-1.5
Cc1ccc(-c2cc(C(=O)Nc3nccs3)c3ccccc3n2)o1	-2.0	16.4	30.6	-7.6	12.2
O=C(Cc1ccccc1)Nc1cccc(S(=O)(=O)N2CCCCCC2)c1	3.2	0.3	7.4	-0.1	3.5
Cc1ccc(C#CC[N+](C)(C)CC#Cc2ccccc2)cc1	-7.5	29.5*	-19.0	-17.5	1.8
CCC(C)NCCOCCOc1cc(C)c(Cl)c(C)c1 (stereo unspecified)	-7.4	53.7*	-11.1	-25.3	5.0
Cc1cc2c3c([nH]c2cc1S(=O)(=O)NCc1ccc(CN2CCCCCC2)o1)CCCC3=O	-4.6	84.6*	-6.3	-21.0	11.7
CN1CCN(C=Nc2nc3ccccc3nc2N2CCCC2)CC1	-5.4	34.2*	16.8	-18.2	0.3
COc1cccc(N2CCN(C(=O)CCc3nnc4ccc(N5CCCC5)nn34)CC2)c1	-4.7	18.5	2.4	-13.3	2.2
O=C(CN1CCCCCC1)N1c2ccccc2Sc2ccccc21	-5.9	99.3*	-19.4	-23.4	8.8
CCN(CC)S(=O)(=O)c1ccc2oc(SCc3ccc(F)cc3)nc2c1	-3.8	8.2	54.9*	-6.8	11.4
CCCCCCNCc1ccc(Br)cc1	16.3*	-10.8	-11.6	-3.4	24.1
CCN(CC)c1ccc(/C=N/NC(=O)CNC(=O)c2ccc3c(c2)OCCO3)cc1	-11.1	-34.5	-4.2	31.2*	1.4
Cc1ccc2nc(-c3ccc(F)cc3)c(Cc3ccsc3)n2c1	/	/	-3.7	/	0.0
COC(=O)[C@]12C[C@H](CC(=O)N3CCCC3)C(=O)N(Cc3ccccc3)C1=C[C@H](C(C)(C)C)O[C@@H]2C	/	/	0.0	/	-0.6
Cc1ccc(S(=O)(=O)N2CCCc3nc(-c4ccc(Br)cc4)ccc32)cc1	/	/	-23.5	/	0.2
Oc1ccc(Cl)cc1C1=NNC(c2cccs2)C1 (stereo unspecified)	-0.7	0.2	4.3	0.3	-1.4
O=C(C[C@H]1CC[C@@H]2[C@H](COC[C@@H](O)CN2Cc2cccc(F)c2)O1)NCC1CCCCC1	/	/	-9.8	/	1.5
CC(=O)C1=C(C)NC(SCC(=O)c2ccc(Cl)c(Cl)c2)=C(C#N)C1c1ccco1 (stereo unspecified)	-2.3	-21.9	2.6	-2.8	3.6
C=CCNC(=S)N1C[C@H]2CON(C)[C@H]2C[C@H]1c1ccccc1Br	/	/	-25.3	/	2.1
